According to ChEMBL document CHEMBL1268838, “The synthesis and biologic evaluation of anti-platelet and cytotoxic β-nitrostyrenes” (Bioorg Med Chem, 2010):

Key:
[1] = Antiaggregatory activity in human platelets assessed as inhibition of collagen-induced platelet aggregation preincubated for 3 mins before collagen challenge by turbidimetry analysis; assay type: functional, cell-based
Outline: (§1)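 Washed platelets from ACD-anticoagulated blood of drug-free healthy volunteers, resuspended at 3 × 10⁸/ml in Tyrode's solution with Ca²⁺ 2 mM, glucose 11.1 mM and BSA 3.5 mg/ml. Platelets were stirred at 1200 rpm and 37 °C for 3 min with DMSO (0.5%, vehicle) or compound, then the inducer was added. Aggregation was read by light-transmission aggregometry. IC50 is the mean of two independent experiments (TPA lines n = 3).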

[2] = Antiaggregatory activity in human platelets assessed as inhibition of thrombin-induced platelet aggregation preincubated for 3 mins before thrombin challenge by turbidimetry analysis; assay type: functional, cell-based; outline: as §1
MDA-MB-231 [3] = test: Cytotoxicity against human MDA-MB-231 cells after 72 hrs by MTT assay; assay type: functional, cell-based; settings: MDA-MB-231, 72 h
Outline: (§2)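 MDA-MB-231 breast cancer or HBL-100 non-malignant breast epithelial cells: freshly trypsinized cells seeded at 8000 per well, with compound added from DMSO-diluted stock. After 72 h, attached cells were given MTT (0.5 mg/mL, 1 h) and solubilized in DMSO.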

MDA-MB-231 [4] = test: Cytotoxicity against human MDA-MB-231 cells at 20 uM after 72 hrs by MTT assay; assay type: functional; settings: MDA-MB-231, 72 h
HBL-100 [5] = test: Cytotoxicity against human HBL100 cells after 72 hrs by MTT assay; assay type: functional, cell-based; settings: HBL-100, 72 h; outline: as §2
HBL-100 [6] = test: Cytotoxicity against human HBL100 cells at 20 uM after 72 hrs by MTT assay; assay type: functional; settings: HBL-100, 72 h

| Structure (SMILES) | IC50 [1] [µM] | IC50 [2] [µM] | IC50 (MDA-MB-231 [3]) [µM] | inhibition at 20 µM (MDA-MB-231 [4]) [%] | IC50 (HBL-100 [5]) [µM] | inhibition at 20 µM (HBL-100 [6]) [%] |
| --- | --- | --- | --- | --- | --- | --- |
| COc1cc(/C=C/[N+](=O)[O-])ccc1OC(=O)c1ccc(Br)cc1 | 0.6 | 1.2 | > 20 | 9.1 | > 20 | 6.3 |
| COc1cc(/C=C/[N+](=O)[O-])ccc1OC(=O)c1cc(Cl)cc(Cl)c1 | 1.4 | 1.9 | > 20 | 20 | > 20 | 15.6 |
| COc1cc(/C=C/[N+](=O)[O-])ccc1OC(=O)c1ccccc1Cl | 0.6 | 1 | > 20 | 7 | > 20 | 8.2 |
| COc1cc(/C=C/[N+](=O)[O-])ccc1OC(=O)c1cccc(F)c1F | 1.6 | 3.3 | > 20 | 25.5 | > 20 | 4.1 |
| COc1cc(/C=C/[N+](=O)[O-])ccc1OC(=O)c1cc(F)c(F)c(F)c1 | 0.9 | 1.4 | 12.4 | – | > 20 | 16.6 |
| COc1cc(/C=C/[N+](=O)[O-])ccc1OC(=O)c1cccc(C)c1 | 0.9 | 1.7 | 13.4 | – | 4.1 | – |
| COc1cc(/C=C/[N+](=O)[O-])ccc1OC(=O)c1ccccc1 | 1.1 | 2.7 | 13.1 | – | > 20 | 0 |
| COc1ccc(/C=C(\C)[N+](=O)[O-])cc1OC(=O)c1ccccc1 | 1 | 2.9 | 6.6 | – | 7.3 | – |
| COc1cc(/C=C/[N+](=O)[O-])ccc1OC(=O)c1cc(F)cc(F)c1 | 1.4 | 3.4 | > 20 | 24.7 | > 20 | 19 |
| O=[N+]([O-])/C=C/c1ccc(O)cc1 | 18.4 | 45.1 | > 20 | 38.3 | 16.3 | – |
| COc1cc(/C=C/[N+](=O)[O-])ccc1OC(=O)c1cccc(Cl)c1 | 0.5 | 1.2 | 18.9 | – | > 20 | 23.2 |
| O=[N+]([O-])/C(O)=C/c1ccccc1 | 7.8 | 35.5 | 13.9 | 21.2 | > 20 | 34.9 |
| COc1ccc(/C=C/[N+](=O)[O-])cc1OC | 7.6 | 12.8 | – | – | – | – |
| COc1cc(/C=C/[N+](=O)[O-])ccc1OC(=O)c1cccc(F)c1 | 1.4 | 2.6 | > 20 | 44.9 | > 20 | 38.2 |
| COc1cc(/C=C/[N+](=O)[O-])ccc1OC(=O)c1ccc(F)cc1 | 0.8 | 0.9 | 9.8 | – | > 20 | 25.1 |
| COc1cc(/C=C/[N+](=O)[O-])ccc1OC(=O)c1cc(OC)c(OC)c(OC)c1 | 1.1 | 1.1 | 13.9 | – | > 20 | 47.4 |
| COc1cccc(C(=O)Oc2ccc(/C=C/[N+](=O)[O-])cc2OC)c1 | 0.7 | 2.9 | > 20 | 28.9 | 12.1 | – |
| COc1cc(/C=C/[N+](=O)[O-])ccc1OC(=O)c1ccc(C)cc1 | 2 | 2.7 | > 20 | 7.9 | > 20 | 8 |
| COc1ccc(C(=O)Oc2ccc(/C=C/[N+](=O)[O-])cc2OC)cc1 | 0.8 | 3.5 | 18.1 | – | > 20 | 22.7 |
| COc1cc(/C=C/[N+](=O)[O-])ccc1OC(=O)c1ccc(Cl)c(Cl)c1 | 1.8 | 1 | > 20 | 9.4 | > 20 | 15.2 |
| O=[N+]([O-])/C=C/c1ccc2c(c1)OCO2 | 7.2 | 14 | 14 | – | > 20 | 39.2 |
| COc1cc(/C=C/[N+](=O)[O-])ccc1OC(=O)c1ccc(F)cc1F | 2 | 3 | > 20 | 18.5 | > 20 | 16 |
| O=[N+]([O-])/C=C/c1ccc(Cl)cc1 | 3.5 | 7.5 | > 20 | 36.6 | 15.7 | – |

| Structure (SMILES) | IC50 [1] [µM] | IC50 [2] [µM] | IC50 (MDA-MB-231 [3]) [µM] | inhibition at 20 µM (MDA-MB-231 [4]) [%] | IC50 (HBL-100 [5]) [µM] | inhibition at 20 µM (HBL-100 [6]) [%] |
| --- | --- | --- | --- | --- | --- | --- |
| COc1cc(/C=C/[N+](=O)[O-])ccc1OC(=O)c1ccccc1F | 1.6 | 4.7 | > 20 | 26.5 | > 20 | 4.9 |
| CCOc1cc(/C=C/[N+](=O)[O-])ccc1OC(=O)c1ccccc1 | 1 | 1.2 | 15.3 | – | 11.6 | – |
| COc1cc(/C=C/[N+](=O)[O-])ccc1OC(=O)c1ccccc1OC | 0.8 | 2.1 | 19.4 | – | > 10 | 8.8 |
| COc1ccc(/C=C/[N+](=O)[O-])cc1O | 7.2 | 28.5 | 18.9 | – | 12.8 | – |
| COc1cc(/C=C/[N+](=O)[O-])ccc1OC(=O)c1ccc(Cl)cc1 | 0.7 | 1.5 | > 20 | 33.2 | > 20 | 7.3 |
| CCOc1cc(/C=C/[N+](=O)[O-])ccc1O | 16.2 | 78.1 | > 20 | 34.4 | > 20 | 35.2 |
| CCOc1cc(/C=C(\C)[N+](=O)[O-])ccc1OC(=O)c1ccccc1 | 1.1 | 0.8 | 12.1 | – | 14.6 | – |
| COc1cc(/C=C/[N+](=O)[O-])ccc1OC(=O)c1ccc(F)c(F)c1 | 1.1 | 2.9 | > 20 | 22.1 | > 20 | 0.5 |
| COc1ccc(/C=C/[N+](=O)[O-])cc1 | 3.5 | 12.1 | 16.3 | – | 13 | – |
| COc1cc(/C=C/[N+](=O)[O-])ccc1OC(=O)c1ccc(F)c(F)c1F | 2.7 | 23 | > 20 | 3.7 | > 20 | 1.1 |
| Cc1ccc(/C=C/[N+](=O)[O-])cc1 | 5.9 | 8.9 | > 20 | – | 15 | – |
| COc1cc(/C=C/[N+](=O)[O-])ccc1OC(=O)c1cccc(Br)c1 | 0.9 | 1.3 | > 20 | 19.1 | > 20 | 18.2 |
| O=[N+]([O-])/C=C/c1ccccc1 [(2-NITROVINYL)BENZENE] | 4.9 | 17.8 | – | – | – | – |
| COc1cc(/C=C/[N+](=O)[O-])ccc1OC(=O)c1ccccc1Br | 2 | 5.4 | > 20 | 8.3 | > 20 | 10 |
| COc1cc(/C=C/[N+](=O)[O-])ccc1O | 16.4 | 66.5 | – | – | – | – |
| COc1cc(/C=C/[N+](=O)[O-])ccc1OC(=O)c1ccc(C(F)(F)F)cc1 | 8.3 | 6.2 | > 20 | -4.9 | > 20 | -7.3 |
| COc1cc(/C=C/[N+](=O)[O-])ccc1OC(=O)c1cccc(C(F)(F)F)c1 | 1.7 | 3.3 | > 20 | 34.9 | > 20 | 12.5 |
| COc1cc(/C=C/[N+](=O)[O-])ccc1OC(=O)c1ccc(Cl)cc1Cl | 0.7 | 0.7 | > 20 | -0.1 | > 20 | 9.9 |
| COc1cc(/C=C/[N+](=O)[O-])ccc1OC(=O)c1ccccc1C(F)(F)F | 1.3 | 2.5 | > 20 | 20.4 | > 20 | 2.4 |
| COc1cc(/C=C/[N+](=O)[O-])ccc1OC(=O)c1ccccc1C | 1.2 | 1.5 | > 20 | 36.3 | > 20 | 1.8 |
| COc1ccc(/C=C/[N+](=O)[O-])cc1OC(=O)c1ccccc1 | 0.8 | 1.9 | 7.7 | – | < 10 | 79.8 |
| O=[N+]([O-])C(=Cc1ccccc1)[N+](=O)[O-] | 3 | 5.7 | 9.9 | – | > 20 | 34.2 |
